Test results published in the RNAGym collection of RNA variant scans (doi:10.1126/science.aae0568).
Fewer inactive variants are shown than the library holds.

B1: tRNA (parent)
chain: GUUCCGUUGGCGUAAUGGUAACGCGUCUCCCUCCUAAGGAGAAGACUGCGGGUUCGAGUCCCGUACGGAACG

Variants of: B1
Assay: yeast fitness relative to wild type (ratio to wild type); higher = fitter; tRNA-Arg(CCU), competitive growth, 37 C, YPD
Outline: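 The tRNA-Arg(CCU) gene variants were made by chemical synthesis with a 3% per-site mutation rate at 69 sites and inserted at the native genomic locus of Saccharomyces cerevisiae. After pooling, the strains were competed in YPD at 37°C for 24 hours in six parallel replicates. Gene amplicons from the start population and each end population were read by 100-nucleotide paired-end sequencing, and Darwinian fitness relative to wild type was taken from genotype frequency changes. Genotypes needed ≥ 100 starting reads, and estimates < 0.5 were set to 0.5.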

Variant	yeast fitness
GUUUCGUUGGCGUCAUGGUAACGCGUCUCCCUCCUAAGGAGAAAACUGCGGGUACGAGUCCCGUACGGAUCG	≤ 0.5
GUUUCGUUGGCGUACUGGUAACGCGUCUCGCUCCUAAGGAGAAGACUGCGGAUUCGAGUCCCGUCCGGAACG	≤ 0.5
GUUGCGUUGGCGUAAUGGUAACGCGUCACCGUCCUAAGGAGAAGACUGCGGGUUCGGGUCCUGUACGGAACG	0.532
GUUUCGUUGGCGUUAUGGUAACGCGUCUCCCUCCUAAGGAGAAGACUGCGGGUUCGAGUCCCGUACGGUACG	0.651
GUUUCGUUGGCGUACUGGUAACGCGUCUGGCUCCUAAGGAGACGACUGCGGGUUCGAGUCCCGUACGGAACG	≤ 0.5
GUUGCGUUGGCGUAAUGGUAACGCGUCUCCCUCCUAAGGAGAAGACUGCGGGCUCGAGUCCCGUACGGAACG	0.776
GUUGCGUUGGCGUAAUGGUAACGCGACUCUCUCCUAAGGAGAAGACUACGGGUAGGAGUCCCGUUCGGAACG	≤ 0.5
GUUUCGUUGGCGUGAUGGUAACGCGUCUCCCUCCUAAGGUGAAGACUGCGGGUUCGAGUCCCGUACGGAACG	0.593
GUUGCGUUGGCGUAAUGGUAACGCGUCCCCCUCCUAAGGAGAAGACUGCGGGUUCGAGUCCCGUAUGGAACG	0.524
GUUGCGUUGGCGUAAUGGUAACGCGUCUCCCUCCCAAGGAGAAGACUGUGGGUUCGAGUCCCGUACGGAACG	0.533
GUUGCGUUGGCGUAAUGGUAACGCGUCUCCCUCCUAAGGAGAAGACUGCGGGAUCGAGUCCCGUCCGGAACG	≤ 0.5
GUUGCGUUGGCGUAAUGGUAACGCGUCUCCCUCCUAAGGAGAAGACGGCGGGUUCGAGACCCGUAAGGAACG	≤ 0.5
GUUUCGUUGGCGUACUGGUAACGCGUCUCGCUCCUAAGGAGAAGACUGCGGGUUCGAGUCCCGUACGGCGCG	≤ 0.5
GUUUCGUUGGCGUAUUGGUAACGCGUCUCCCUCCUAAGGAGAAGACUGCGGGUUCGAGUCCCGUACGAAACG	≤ 0.5
GUUGCGUUGGCGUAAUGGUAACGCGUCUCCCCCCUAAGGAGAAGACUGCGGGUUCGAGUCCCGUACGGAACG	0.944
GUUGCGUUGGCGUAAUGGUAACGCGUCUCCCACCUAAGGAGAAGACUGCGGGUUCGAGUCCCGUACGGAACG	0.864
GUUUCGUUGGCGUAAUGGUCACGCGUCUCACUCCUAAGGAGAAGACUGCGGGUUAGAGUCCCGUACAGAACG	0.53
GUUUCGUUGGCGUCAUGGUAACGCGUCUCCCUCCUAAGCAGAAGACUGCGGGUUCGAGUCCCGUACGGAACG	≤ 0.5
GUUGCGUUGGCGUAAUGGUAACGCGUCUCCCUCCCAAGGAGAAGACUGCGGGUUGGAGUCCCGUACGGAACG	≤ 0.5

Variant	yeast fitness
GUUUCGUUGGCGUAGUGGUAACACGUCUCCCUCGUAAGGAGAAGACUGCGGGUUCGAGUCCCGUACGGAACG	≤ 0.5
GUUUCGUUGGCGUGAUGGUAACGCGUCUCCCUCCUAAGGAGAAGAGUGCGGGUUCGAGUCCCGUACGGAACG	0.659
GUUGCGUUGGCGUAAUGGUAACGCGUCUCCCUCCUAAGGAGAAGACUGCGGGUUCGAGGCCCGUACGGAACG	0.653
GUUUCGUUGGCGUACUGGUAACGCGUCUCCCUCCUAAGGAGAAGAUUGCGGGUUCGAGUCCCGUACGGAACG	0.7
GUUUCGUUGGCGUAGUGGUAACCCGUCUCCCUCCUAUGGAGAAGACUGCGGGUUCGAGUCCCGUACGGAACG	≤ 0.5
GUUUCGUUGGCGUAAUGGUGACGCGUCUCACUCCUAAGGAGAAGACUGCGGGUUCGAGUCCCGUACGGAACG	0.81
GUUUCGUUGGCGUAAUGGUGACGCGUCUCCCUCCUAAGGAGAAGACUGCGGGUUCGAGUCCCGUACGGCACG	0.817
GUUGCGUUGGCGUAAUGGUAACGCGUCACCCUCCUAAGAAGAAGACUGCGGGUUCGAGUCCCGUUCGAAACG	≤ 0.5
GUUUCGUUGGCGUAGUGGUAACCCGUCUCCCUCCUAUGGAGAAGACUGCGGGUUCGAGUCACGUACGGAACG	≤ 0.5
GUUGCGUUGGCGUAAUGGUAACGCGACUCCCUCCUAAGGAGAAGACUGUGGGUUCGAGUCCCGUACGGAACG	≤ 0.5
GUUUCGUUGGCGUACUGGUAACGCGUCUCCCUCCUAAGGAGAGAACAGGGGGUUCGAGUCCCGUACGGAACG	≤ 0.5
GUUUCGUUGGCGUAAUGGUGACGCGUCCCCUUCCUAAGGAGAAGACUGCCGGUUUGAGUGCCAUAUGGAACG	0.508
GUUUCGUUGGCGUACUGGUAACGCGUCUCCCUCCUAAGGAGAAGACUGCGGGUUCGAGUCCCGUACGGAUCG	0.573
GUUUCGUUGGCGUAUUGGUAACGCGUCUCCCUCCUAAGGAGAAGGCUGCGGGUUCGAGUCCGGUACGGAACG	≤ 0.5
GUUUCGUUGGCGUAGUGGUAACCCGUCUCCCUCCUAUGGAGAAGACUGUGGGUUCGAGUCCCGUUCGGAACG	0.525
GUUUCGUUGGCGUGAUGGUAACGCGUCUCCCUCCUAAGGAGAAGACUCCGGGUUCGAGUCCCGUACGGAACG	0.659
GUUUCGUUGGCGUACUGGUAACGCGUCUCCCUCCUAAGGAGAAGACUGCGGGUUCGAGUCCCAUACGGAACG	≤ 0.5
GUUGCGUUGGCGUAAUGGUAACGCGUCUCCCGUCUAUGGAGAAGACUGCGGGUUCGAGUCCCGUGCGGAACG	≤ 0.5
